Source: PubChem (several laboratories)
EBNA-1 inh = blocks EBNA-1 binding to DNA; 300,000 compounds, 0.34% hits; EBNA-1 DNA binding, fluorescence polarization; inhibition, % at 14.8 µM; AID 1950; in the data active means inhibition above about 28%
Apaf1 inhib = inhibitors of human Apaf-1 apoptosome; O14727; reconstituted apoptosome caspase-3 activity, DEVD-Rh110 fluorescence; inhibition, % at 20 µM; 330,000 compounds, 0.71% hits; AID 489030; active means inhibition of at least 40% at 20 µM;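 further: plate controls were DMSO wells for no effect and DEVD-CHO caspase inhibitor wells for full effect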
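System: reconstituted apoptosome with Apaf-1, cytochrome c, caspase-9, procaspase-3, dATP; Signal: Rh110 fluorescence intensity; Schedule: 30 min compound preincubation, 50 min activation, room temperature; Reagent: cytochrome c trigger plus (Z-DEVD)2-Rh110 caspase-3 substrate.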
ZTA counter = counter-screen for EBNA-1 inhibitors: inhibitors of Epstein-Barr virus ZTA. inhibition, % at 11 µM. P03206. ZTA-DNA binding, fluorescence polarization. 320,000 compounds, 0.15% hits; in the data active means inhibition above about 33%
PREPL inh = inhibitors of human prolyl oligopeptidase-like enzyme PREPL; recombinant PREPL, fluorescence polarization activity-based probe; Q4J6C6; AID 2751; inhibition, % at 5.96 µM; 320,000 compounds, 0.68% hits; in the data active means inhibition above about 43%;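 further: 0% = enzyme with DMSO and 100% = wells lacking enzyme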
Target sequence (Q4J6C6 whole entry, looked up): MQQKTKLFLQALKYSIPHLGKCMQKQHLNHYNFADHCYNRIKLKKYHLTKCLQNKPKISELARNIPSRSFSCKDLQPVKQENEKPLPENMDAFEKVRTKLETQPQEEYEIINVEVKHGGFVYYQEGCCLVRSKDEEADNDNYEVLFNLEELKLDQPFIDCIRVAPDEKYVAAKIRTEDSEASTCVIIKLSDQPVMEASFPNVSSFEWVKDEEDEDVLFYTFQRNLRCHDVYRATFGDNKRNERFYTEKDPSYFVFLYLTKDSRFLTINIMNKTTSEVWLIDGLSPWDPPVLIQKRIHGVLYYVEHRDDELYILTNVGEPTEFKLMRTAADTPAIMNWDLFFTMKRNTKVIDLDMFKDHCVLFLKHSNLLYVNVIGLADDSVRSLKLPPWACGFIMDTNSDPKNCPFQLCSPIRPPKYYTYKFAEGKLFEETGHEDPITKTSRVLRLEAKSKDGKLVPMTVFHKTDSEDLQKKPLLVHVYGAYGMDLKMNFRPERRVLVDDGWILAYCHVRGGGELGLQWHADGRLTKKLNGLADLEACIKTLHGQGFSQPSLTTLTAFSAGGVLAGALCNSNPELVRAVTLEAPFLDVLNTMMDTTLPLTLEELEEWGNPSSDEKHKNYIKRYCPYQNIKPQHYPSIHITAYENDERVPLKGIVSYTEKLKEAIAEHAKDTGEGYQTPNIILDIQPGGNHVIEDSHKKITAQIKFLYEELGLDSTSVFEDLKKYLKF
UBC13 inh = blocks human UBC13 polyubiquitin chain formation | TR-FRET | inhibition, % at 20 µM | 330,000 compounds, 0.47% hits | AID 485273; in the data active means inhibition above about 45%, passing the limit was not always enough
EBNA-1 inh conf = EBNA-1 (EBV) inhibition, confirmation; inhibition, % at 14.8 µM; 830 compounds, 35% hits; AID 2292; Recombinant EBNA-1 DBD, Cy5-DNA fluorescence polarization; shares compounds with EBNA-1 inh;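 active means mean inhibition across replicates above a set limit taken from the earlier primary screen, cut at about 28% in these data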;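 further: plate controls were EBNA-1 protein with DMSO for no effect and wells lacking EBNA-1 for full effect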
ZTA DNA inh trip = ZTA (EBV) inhibition, triplicate counter-screen; shares compounds with EBNA-1 inh; Zta-ZRE DNA binding, Cy5 fluorescence polarization; inhibition, % at 11.1 µM; 830 tested, under 10 active; AID 2328;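 active means mean inhibition over triplicates above a set limit taken from the primary EBNA-1 screen, cut at about 37% in these data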;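 further: purified full length Zta protein with Cy5 labeled ZRE DNA probe; 0% = Zta with DMSO and 100% = wells lacking Zta protein; inhibitors lower polarization by freeing the labeled DNA probe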
Numbers without * were called inactive; u = inconclusive; x = no result given; + = active, no number. In the library only some 1.7% were active in any assay of this set; here they are far more common.

SMILES | EBNA-1 inh | Apaf1 inhib | ZTA counter | PREPL inh | UBC13 inh | EBNA-1 inh conf | ZTA DNA inh trip
O=C(Nc1ccc(Cl)cc1F)c1ccc(-n2cncn2)cc1 | x | -12 | -1 | -3 | -10 | x | x
O=C(COC(=O)c1ccc(CNS(=O)(=O)c2ccc(F)c(Cl)c2)cc1)NCC1CCCCC1 | 31* | 8 | -11 | 2 | 10 | 0 | -1
Cc1ccc(-c2csc(NC(=O)COC(=O)c3cccc(S(=O)(=O)N4CCOCC4)c3)n2)cc1 | 98* | 10 | -6 | -29 | -5 | -3 | 0
N#C/C(=C\c1cn(Cc2ccccc2C#N)c2ccccc12)C(=O)NCc1cccs1 | 31* | 3 | -14 | 8 | -26 | 2 | -8
Cc1ccc(-n2c(SCC(=O)Nc3nccs3)nc3c(c2=O)SCC3)cc1 | 39* | 3 | 23 | -7 | 0 | 38* | -3
COc1ccccc1/C=C1\SC(=S)N(NS(=O)(=O)c2ccc(C)cc2)C1=O | 31* | 21 | -2 | 3 | -12 | -1 | 12
Cc1cc(NC(=O)CSc2nc3ccccc3c(=O)n2Cc2ccc(F)cc2)no1 | 57* | -1 | -2 | 2 | 14 | 23 | 14
CN(C(=O)COC(=O)c1cc2c(s1)CCCCC2)c1ccccc1 | 82* | 27 | -10 | 12 | -7 | 0 | 9
Cc1ccc(CNC(=O)C2CCCN(c3nc4ccccc4o3)C2)cc1 (stereo not given) | -8 | -2 | 7 | -7 | -1 | x | x
COc1ccc(N2C(=O)CSC(c3ccccc3)C2=O)cc1 (stereo not given) | -4 | 14 | 5 | 7 | 3 | x | x
Cc1cccc(C(=O)Oc2ccccc2/C=N/Nc2ccc([N+](=O)[O-])cc2)c1 | 34* | x | 4 | 6 | x | 41* | 0
N#Cc1ccc(NC(=O)COC(=O)C2Cc3ccccc3CN2C(=O)c2ccccc2)cc1 (stereo not given) | 33* | 7 | -18 | 6 | -1 | 6 | -1
Cc1ccc(C(=O)COC(=O)CNC(=O)c2ccc(N3C(=O)c4ccccc4C3=O)cc2)cc1C | 29* | 34 | 11 | -6 | -17 | 10 | 6
CCC(=O)NC(c1cccs1)c1cc([N+](=O)[O-])c2cccnc2c1O (stereo not given) | 1 | 30 | 5 | 3 | -60 | x | x
O=S1(=O)N=C(Nc2ccc(N3CCOCC3)cc2)c2ccccc21 | 7 | -20 | 1 | 10 | 5 | x | x
CCOc1ccc2nc(NCCNC(=O)Nc3ccccc3)c(C#N)cc2c1 | 34* | x | 4 | 1 | x | 18 | -13
Cc1cc(C)n(-c2ccc(Cl)c(C(=O)Nc3ccc(OC(F)(F)F)cc3)n2)n1 | 6 | -1 | -1 | 10 | 4 | x | x
Cc1cc(C(=O)OCC(=O)Nc2nc(-c3ccccc3)cs2)c(C)o1 | 34* | -2 | 7 | -1 | 6 | 10 | -10
COc1ccc(/C=C/C(=O)NC(=S)Nc2ccc(S(N)(=O)=O)cc2)cc1 | 33* | -80 | 31 | 9 | 3 | 39* | 37*
O=C(COC(=O)c1ccc(CNS(=O)(=O)c2ccc(F)c(Cl)c2)cc1)NC1CCCCCCC1 | 3 | 11 | 1 | 1 | 10 | x | x
Cc1cccc(NC(=O)/C(C#N)=C/c2cn(CC(=O)NCc3ccco3)c3ccccc23)c1C | 35* | 14 | 1 | -9 | -15 | 30* | -1
CS(=O)(=O)c1sc2nc(-c3cccs3)cc(-c3ccccc3)c2c1N | 9 | 39 | 13 | 4 | -31 | x | x
C[C@H](CO)N1C[C@H](C)[C@@H](CN(C)C(=O)Nc2ccc(C(F)(F)F)cc2)Oc2ccc(NS(=O)(=O)c3cccs3)cc2C1=O | x | 21 | x | 41 | -9 | x | x
S=C(NCCc1ccccc1)N/N=C/c1cccc(Cl)c1Cl | 2 | 14 | 0 | -52 | -17 | x | x
NC(=O)c1nn(-c2ccccc2)nc1NC(=O)Cn1nnc(-c2ccccc2)n1 | 46* | -3 | 1 | -1 | -1 | 24 | 2
SMILES | EBNA-1 inh | Apaf1 inhib | ZTA counter | PREPL inh | UBC13 inh | EBNA-1 inh conf | ZTA DNA inh trip
O=C(COC(=O)c1ccccc1O)NC(=O)NCc1ccccc1 | x | -8 | x | x | u | x | x
Cc1c(Cl)cccc1N=C(N)N=C(N)N | -7 | 0 | -5 | -3 | -4 | x | x
O=C(NC(=S)NCc1nc2ccccc2[nH]1)c1ccc(F)cc1 | 33* | -15 | 20 | 4 | 6 | -13 | -12
Cc1ccc(S(=O)(=O)NCC2CCC(C(=O)NC3CCCCC3)CC2)cc1 (stereo not given) | 49* | 12 | 1 | 5 | -2 | 39* | 3
NC(=O)c1ccc(NC(=O)COC(=O)/C=C/c2ccc3c(c2)OCO3)cc1 | 32* | -33 | 15 | 3 | 16 | 2 | -9
O=C(O)c1ccc(N/N=C/c2ccc(-c3cc(Cl)ccc3Cl)o2)cc1 | -6 | 15 | 10 | 29 | 3 | x | x
Cc1ccc2occ(CN3CCN(c4ccccc4)CC3)c(=O)c2c1 | 0 | 0 | 14 | 13 | 3 | x | x
CCc1cccc2c1NC1(CCCC1)CC2C (stereo not given) | -2 | -9 | 4 | 12 | -10 | x | x
CCOC(=O)[C@@H]1[C@H]2COc3cc(OC)ccc3[C@H]2N2C(=O)N(c3cccc(Cl)c3)C(=O)[C@]12C | 32* | -4 | 7 | -97 | -2 | 7 | -8
COc1ccccc1CNC1CCCc2ccccc21 (stereo not given) | x | -7 | x | x | 5 | x | x
CCn1c(=O)cc(SCC(=O)N2CCN(C)CC2)c2ccccc21 | 1 | 0 | -17 | -4 | 15 | x | x
O=C(NC(=S)NCc1nc2ccccc2[nH]1)c1ccccc1F | -4 | -2 | -12 | 14 | -6 | x | x
Cc1ccc(NC(=O)C2CC(=O)N/C(=N/N=C/c3ccco3)S2)cc1C (stereo not given) | 30* | -5 | -12 | 11 | -3 | 4 | -10
Cc1cc2nc(-c3cccc(NC(=O)c4ccc(Br)o4)c3)oc2cc1C | 51* | 6 | 2 | -7 | 2 | 15 | -2
Cc1ccc2nc(-c3ccc(NC(=O)COC(=O)c4ccco4)cc3)sc2c1 | 21 | 0 | 19 | 2 | 4 | x | x
Cc1c(C(=O)N2CCOCC2)c(S(=O)(=O)Nc2ccc(Br)cc2F)c(C)n1C | 6 | -7 | -6 | 3 | -7 | x | x
COc1ccc(Nc2nc(Cl)nc(NCc3ccco3)n2)c(OC)c1 | 29* | 16 | 1 | 4 | 12 | 15 | -6
CCOc1cc(N2CCOCC2)c(OCC)cc1NC(=O)CSc1nnc(N)s1 | x | -1 | x | 5 | -3 | x | x
COC(=O)c1c(NC(=O)Cc2ccccc2)sc2c1CC(C)(C)NC2(C)C | -2 | 16 | -1 | 39 | 22 | x | x
Cc1cccc(N2CCN(C3=NC(=O)/C(=C\c4cn[nH]c4-c4ccccc4)S3)CC2)c1 | 67* | 7 | -10 | 17 | -4 | 29* | 12
COC(=O)c1c(NC(=O)CN2CCN(c3cccc(Cl)c3)CC2)sc(C)c1C | 3 | 5 | -7 | 16 | 2 | x | x
